pIC50: −log10 of the molar value. The source made the active and inactive calls. The rule behind the calls is not given here.

For one compound, Activity, IC50 and inhibition results are on record in ChEMBL document CHEMBL3994580, “A novel class of α-glucosidase and HMG-CoA reductase inhibitors from Ganoderma leucocontextum and the anti-diabetic properties of ganomycin I in KK-Ay mice” (Eur J Med Chem, 2017).

The subject of data set [1] is Mus musculus. Description: Acute toxicity in mouse assessed as changes in nature of urine up to 3 g/kg, po up to 14 days. To be noted: in vivo, 336 h.
Data set [2] has as its system Mus musculus. Put plainly: Decrease in size of adipocytes in abdominal white adipose tissue in KK-Ay diabetic mouse model at 5 mg/kg/day administered via oral gavage once daily for 21 days by haematoxylin and eosin staining based microscopic or morphometric method. It counts as functional, organism-based. In a few lines:
(§1)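 At study end, liver and abdominal white adipose tissue were fixed in 10% formaldehyde PBS (pH 7.4), paraffin-embedded, sectioned and stained with haematoxylin/eosin. Sections were assessed by microscopy or morphometry at 20×.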

The test system of data set [3] is Mus musculus. Description: Toxicity in KK-Ay diabetic mouse model assessed as changes in body weight at 1 to 5 mg/kg/day administered via oral gavage once daily measured every 3 days during first two weeks of compound dosing. It counts as organism-based. To be noted: in vivo, 72 h. Put shortly:
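In high-fat-fed KK-Ay mice gavaged once daily for 21 days, individual body weight and cage food consumption were recorded every 3 days. Mean ± SEM, n = 8.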

Data set [4] deals with Sucrase-isomaltase, intestinal (Rattus norvegicus, UniProt P23739). Description: Inhibition of sucrase in rat small intestinal mucosa assessed as reduction in glucose production using sucrose as substrate measured after 40 mins by glucose oxidase assay. In a few lines:
(§2)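 Rat small intestinal mucosa enzyme. Compound in DMSO mixed with substrate (maltose, sucrose or pNPG) and enzyme in 0.1 M phosphate buffer pH 6.9, incubated 40 min. Glucose released measured by glucose oxidase kit at 550 nm. Blank lacked enzyme, control lacked compound. Percent inhibition calculated from blank-corrected OD.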

For data set [5], the system named is Mus musculus. Put plainly: Decrease in lipid droplet accumulation in liver in KK-Ay diabetic mouse model at 5 mg/kg/day administered via oral gavage once daily for 21 days by haematoxylin and eosin staining based microscopic or morphometric method. It counts as functional, organism-based. In a few lines: as §1
Data set [6] concerns Mus musculus. Put plainly: Acute toxicity in mouse assessed as changes in nature of stool up to 3 g/kg, po up to 14 days. To be noted: in vivo, 336 h.
Data set [7] is described as follows: Inhibition of maltase in rat small intestinal mucosa assessed as reduction in glucose production using maltose as substrate measured after 40 mins by glucose oxidase assay. In a few lines: as §2
The subject of data set [8] is Mus musculus. Description: Antidiabetic activity in KK-Ay diabetic mouse model assessed as reduction in blood glucose level after 4 hrs fasting at 1 to 5 mg/kg/day administered via oral gavage once daily measured on day 3 post dose. Format: functional, organism-based. Put shortly:
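KK-Ay mice on high-fat diet, gavaged once daily (1 or 5 mg/kg; rosiglitazone 10 mg/kg). Blood glucose monitored sequentially after 4 h fasting. Mean ± SEM, n = 8, compared with the KK-Ay model group.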

Data set [9] is described as follows: Inhibition of alpha-glucosidase in rat small intestinal mucosa assessed as reduction in glucose production using p-nitrophenyl alpha-D-glucopyranoside as substrate measured after 40 mins by glucose oxidase assay. Put shortly: as §2
Data set [10] deals with Mus musculus. Put plainly: Acute toxicity in mouse assessed as effect on behavior up to 3 g/kg, po up to 14 days. To be noted: in vivo, 336 h.
The subject of data set [11] is Mus musculus. Description: Antidiabetic activity in KK-Ay diabetic mouse model assessed as reduction in blood glucose level at 5 mg/kg/day administered via oral gavage once daily for 21 days measured at 30 to 60 mins post glucose challenge by oral glucose tolerance test. Format: functional, organism-based. In a few lines: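 OGTT on day 21 of daily gavage dosing in KK-Ay mice. Blood glucose read at time points including 30 and 60 min, and the AUC was calculated. Mean ± SEM, n = 8.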

The subject of data set [12] is Mus musculus. Put plainly: Antidiabetic activity in KK-Ay diabetic mouse model assessed as reduction in free diet blood glucose level at 1 to 5 mg/kg/day administered via oral gavage once daily measured on day 3 post dose. It counts as functional, organism-based. In a few lines: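 Non-fasted (free diet) blood glucose was tracked serially in high-fat-fed KK-Ay mice given daily gavage doses (1 or 5 mg/kg; rosiglitazone 10 mg/kg). Mean ± SEM, n = 8.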

Data set [13] has as its system Mus musculus. Description: Antidiabetic activity in KK-Ay diabetic mouse model assessed as reduction in blood glucose level at 1 to 5 mg/kg/day administered via oral gavage once daily for 21 days by oral sucrose tolerance test. It counts as functional, organism-based. In a few lines: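 Oral sucrose tolerance test on day 20 of once-daily gavage treatment in high-fat-fed KK-Ay mice. Blood glucose followed over time, and the AUC was calculated. Mean ± SEM, n = 8.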

In data set [14] the test system is Mus musculus. Description: Decrease in serum AST level in KK-Ay diabetic mouse model at 1 to 5 mg/kg/day administered via oral gavage once daily for 21 days. Format: functional, organism-based. Put shortly:
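Male KK-Ay mice (8 weeks old) on high-fat diet with water ad libitum, dosed by gavage once daily for 21 days (1 or 5 mg/kg test; rosiglitazone 10 mg/kg); female C57BL/6J mice as normal controls. Blood collected at study end. Serum lipids, insulin and glucose measured per cited method. ISI calculated from fasting blood glucose and fasting insulin. Mean ± SEM, n = 7-8.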

For data set [15], the system named is Mus musculus. Description: Hypoglycemic activity in KK-Ay diabetic mouse model assessed as increase in liver hepatic glycogen level at 1 to 5 mg/kg/day administered via oral gavage once daily for 4 weeks. Format: functional, organism-based.
In data set [16] the target is T1, 3-hydroxy-3-methylglutaryl-coenzyme A reductase (Sus scrofa) (UniProt Q1W675).
T1 sequence (whole entry): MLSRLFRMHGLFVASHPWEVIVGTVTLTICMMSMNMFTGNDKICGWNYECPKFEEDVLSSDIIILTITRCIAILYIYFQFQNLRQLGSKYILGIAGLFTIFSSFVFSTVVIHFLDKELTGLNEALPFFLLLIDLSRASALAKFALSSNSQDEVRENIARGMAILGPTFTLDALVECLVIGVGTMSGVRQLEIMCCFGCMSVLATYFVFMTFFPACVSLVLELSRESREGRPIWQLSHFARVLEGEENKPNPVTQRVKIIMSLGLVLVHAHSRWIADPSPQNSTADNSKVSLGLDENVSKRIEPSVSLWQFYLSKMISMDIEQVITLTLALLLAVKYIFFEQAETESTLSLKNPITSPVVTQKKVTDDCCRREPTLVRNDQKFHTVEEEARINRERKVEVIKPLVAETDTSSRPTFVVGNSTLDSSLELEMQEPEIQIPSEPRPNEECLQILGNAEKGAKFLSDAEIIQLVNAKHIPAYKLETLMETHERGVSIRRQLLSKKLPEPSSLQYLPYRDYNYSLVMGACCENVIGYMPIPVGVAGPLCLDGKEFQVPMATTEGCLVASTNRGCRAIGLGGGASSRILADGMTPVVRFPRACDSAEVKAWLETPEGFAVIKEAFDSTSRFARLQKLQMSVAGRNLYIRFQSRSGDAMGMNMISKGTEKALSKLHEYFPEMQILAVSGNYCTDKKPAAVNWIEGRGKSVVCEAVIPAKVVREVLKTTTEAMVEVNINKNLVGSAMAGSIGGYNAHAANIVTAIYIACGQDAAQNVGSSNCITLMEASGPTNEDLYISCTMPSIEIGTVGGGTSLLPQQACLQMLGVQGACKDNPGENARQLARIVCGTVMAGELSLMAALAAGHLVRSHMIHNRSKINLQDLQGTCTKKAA
Description: Non-competitive inhibition of HMG-CoA reductase in pig liver microsomes using varying levels of HMG-CoA as substrate preincubated for 5 mins followed by NADPH addition measured after 15 mins by Lineweaver-Burk plot analysis. In a few lines: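 HMG-CoA reductase kinetics: inhibitor at 5 to 20 μM, HMG-CoA at 2, 4, 6 and 8 μM. Initial velocities with and without inhibitor analysed by Lineweaver-Burk double-reciprocal plots.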

Chain of Sucrase-isomaltase, intestinal (P23739 1-1013 limits assumed): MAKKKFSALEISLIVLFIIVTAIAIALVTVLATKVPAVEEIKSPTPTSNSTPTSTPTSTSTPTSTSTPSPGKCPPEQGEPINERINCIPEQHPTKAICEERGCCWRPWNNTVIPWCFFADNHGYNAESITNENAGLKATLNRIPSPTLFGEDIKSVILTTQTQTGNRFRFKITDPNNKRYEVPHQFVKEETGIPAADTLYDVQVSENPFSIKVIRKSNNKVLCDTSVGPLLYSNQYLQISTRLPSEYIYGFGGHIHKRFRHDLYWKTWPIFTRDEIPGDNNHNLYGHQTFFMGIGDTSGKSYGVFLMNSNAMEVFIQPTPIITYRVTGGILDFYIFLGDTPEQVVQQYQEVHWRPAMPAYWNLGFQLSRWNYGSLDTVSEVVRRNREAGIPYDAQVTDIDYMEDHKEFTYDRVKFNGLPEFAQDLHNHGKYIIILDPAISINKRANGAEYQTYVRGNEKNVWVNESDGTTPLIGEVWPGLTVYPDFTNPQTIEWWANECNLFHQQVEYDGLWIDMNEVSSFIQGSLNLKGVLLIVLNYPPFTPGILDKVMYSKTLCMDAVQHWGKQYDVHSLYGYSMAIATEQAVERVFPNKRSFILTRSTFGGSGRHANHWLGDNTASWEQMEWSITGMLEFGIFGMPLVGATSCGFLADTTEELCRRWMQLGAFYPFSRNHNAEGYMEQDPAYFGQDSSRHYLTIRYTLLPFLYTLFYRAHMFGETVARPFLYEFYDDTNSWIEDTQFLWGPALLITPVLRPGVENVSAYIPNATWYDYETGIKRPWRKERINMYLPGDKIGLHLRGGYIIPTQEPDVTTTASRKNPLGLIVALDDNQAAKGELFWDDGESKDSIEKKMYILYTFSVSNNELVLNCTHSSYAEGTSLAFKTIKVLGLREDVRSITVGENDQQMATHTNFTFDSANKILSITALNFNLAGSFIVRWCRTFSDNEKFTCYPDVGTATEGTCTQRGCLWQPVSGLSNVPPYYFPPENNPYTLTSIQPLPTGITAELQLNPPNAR
Chain of Sucrase-isomaltase, intestinal (P23739 1014-1841 limits assumed): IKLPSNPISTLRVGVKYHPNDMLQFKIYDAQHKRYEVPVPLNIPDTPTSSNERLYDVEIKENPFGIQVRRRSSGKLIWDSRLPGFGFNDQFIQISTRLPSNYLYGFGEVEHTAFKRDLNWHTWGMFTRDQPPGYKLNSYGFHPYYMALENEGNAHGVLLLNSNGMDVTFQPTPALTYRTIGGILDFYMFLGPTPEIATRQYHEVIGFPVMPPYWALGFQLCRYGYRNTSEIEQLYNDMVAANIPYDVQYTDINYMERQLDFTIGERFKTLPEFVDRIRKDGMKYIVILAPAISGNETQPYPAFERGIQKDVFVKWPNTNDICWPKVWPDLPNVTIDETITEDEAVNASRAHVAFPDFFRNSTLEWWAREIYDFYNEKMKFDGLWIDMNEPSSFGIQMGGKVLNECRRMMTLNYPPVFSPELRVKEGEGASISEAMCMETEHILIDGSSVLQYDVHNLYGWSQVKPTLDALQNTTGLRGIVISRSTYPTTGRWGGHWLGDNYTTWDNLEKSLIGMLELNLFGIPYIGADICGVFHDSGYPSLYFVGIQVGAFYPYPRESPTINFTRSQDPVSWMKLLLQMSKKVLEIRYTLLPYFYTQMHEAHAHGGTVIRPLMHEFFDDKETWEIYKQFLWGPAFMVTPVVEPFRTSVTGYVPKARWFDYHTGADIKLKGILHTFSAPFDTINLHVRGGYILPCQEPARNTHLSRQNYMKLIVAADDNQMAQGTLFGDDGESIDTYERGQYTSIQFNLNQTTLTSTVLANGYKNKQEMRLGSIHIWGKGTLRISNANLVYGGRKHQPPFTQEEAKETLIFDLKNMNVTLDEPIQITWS

On to `CC(C)=CCC/C(C)=C/CCC1=C[C@H](c2cc(O)ccc2O)OC1=O`, for which the Activity entry in data set [1], in data set [3], in data set [6] and in [10] was “Non-Toxic” throughout. In addition, the outcome in data set [2], in [5], in data set [8], in data set [11], in [12] and in [13] was Active. For the same compound, the outcome in [14] and in data set [15] was Active. Besides, the pIC50 in data set [4] is 4.17; in data set [7], 5.44; in [9] it was 6.40. In addition, the inhibition entry in data set [16] is “Active”.
